Consider four compounds from ChEMBL document CHEMBL1121813, “Dihydrochalcone sweeteners. A study of the atypical temporal phenomena” (1981).

Format in all cases: functional
Assay [1] is filed under the species Homo sapiens. The assay can be described thus: Experimentally determined perceived intensity of compound at a concentration of 250 ppm (mean value). A digest of the protocol: (§1)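 Trained human sensory panel of judges tasted aqueous solutions of the compound. Samples had to be ≥95 weight % pure (HPLC, proton titration, Karl Fischer), non-mutagenic in five Salmonella typhimurium strains with and without microsomal activation, and non-toxic in a single-oral-dose mouse test. Perceived intensity (Ip) was read from time–intensity curves at 4- or 6-s intervals and averaged. Outliers at the 95% level were rejected by t-value. Values reported as mean (2Sm).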

For assay [2], the species on record is Homo sapiens. Put plainly: Salty character at a concentration of 250 ppm (mean value). A digest of the protocol:
(§2)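 Trained human sensory panel (Swartz method) tasted dilute aqueous solutions of the compounds, which had to be ≥95 weight percent pure and free of mutagenicity and toxicity. Taste character is reported as the mean value with 2S_m limits. Data deviating excessively at the 95% confidence level were rejected by the t-value method.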

The species named for assay [3] is Homo sapiens. Put plainly: Bitter character at a concentration of 250 ppm (mean value). A digest of the protocol:
(§3)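 Trained human panel tasted aqueous solutions. Each judge reported whether there was an aftertaste and its character (sweet, bitter or bitter-sweet). The value is the percentage of judgments reporting a bitter aftertaste.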

The species entered for assay [4] is Homo sapiens. Put plainly: Sour character at a concentration of 250 ppm (mean value). The gist of the method:
as §2

For assay [5], the species on record is Homo sapiens. Put plainly: Other taste character at a concentration of 250 ppm (mean value). The gist of the method:
as §2

The species named for assay [6] is Homo sapiens. Put plainly: Intensity calculated on a molar basis relative to a 0.25 M sucrose solution at a concentration of 250 ppm (mean value). A digest of the protocol: (§4)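 Trained human judges tasted aqueous solutions of the test compound; compounds were first required to be ≥95 weight percent pure and free of mutagenicity (five Salmonella typhimurium strains, ± microsomal activation) and of single oral dose mouse toxicity. Molar intensity I_m = perceived intensity × (0.25 M sucrose / compound molar concentration). The mean is reported with 2S_m limits; outliers were rejected at 95% confidence by t-value.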

For assay [7], the species on record is Homo sapiens. Put plainly: Intensity calculated on a weight basis relative to an 85500 ppm sucrose solution at a concentration of 250 ppm (mean value). A digest of the protocol:
(§5)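 Trained human panel tasted aqueous solutions of purity-checked (≥95 weight percent) compounds cleared for mutagenicity and mouse oral toxicity. Weight-basis intensity I_w = perceived intensity × (85500 ppm sucrose / compound concentration in ppm). The mean is reported with 2S_m limits; data deviating excessively at 95% confidence were rejected by the t-value method.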

Assay [8] is filed under the species Homo sapiens. Put plainly: Number of taste judgments per compound.
The species named for assay [9] is Homo sapiens. Put plainly: Sweet / Bitter character at a concentration of 250 ppm (mean value); 14/86.
The species entered for assay [10] is Homo sapiens. Put plainly: Percentage of judgments reporting an aftertaste at a concentration of 250 ppm and character thereof. The gist of the method: (§6)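 Trained judges tasted aqueous solutions of the compounds, which had to be ≥95 weight percent pure and to have passed mutagenicity and single oral dose toxicity screening. The value is the percentage of panel judgments reporting an aftertaste. Where given, its character is recorded as sweet, bitter or bitter-sweet.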

Assay [11] is filed under the species Homo sapiens. Put plainly: Sweet character at a concentration of 250 ppm (mean value). A digest of the protocol: as §2
Assay [12] is filed under the species Homo sapiens. The assay can be described thus: Sweet character at a concentration of 240 ppm (mean value). A digest of the protocol: as §2
The species named for assay [13] is Homo sapiens. Put plainly: Sour character at a concentration of 240 ppm (mean value). A digest of the protocol: as §2
The species entered for assay [14] is Homo sapiens. The assay can be described thus: Intensity calculated on a molar basis relative to a 0.25 M sucrose solution at a concentration of 240 ppm (mean value). The gist of the method: as §4
The species entered for assay [15] is Homo sapiens. Put plainly: Other taste character at a concentration of 240 ppm (mean value). The gist of the method:
as §2

The species named for assay [16] is Homo sapiens. The assay can be described thus: Bitter character at a concentration of 240 ppm (mean value). The gist of the method:
as §3

The species entered for assay [17] is Homo sapiens. Put plainly: Sweet / Bitter character at a concentration of 240 ppm (mean value); 7/93.
The species entered for assay [18] is Homo sapiens. The assay can be described thus: Intensity calculated on a weight basis relative to an 85500 ppm sucrose solution at a concentration of 240 ppm (mean value). The gist of the method:
as §5

The species named for assay [19] is Homo sapiens. The assay can be described thus: Salty character at a concentration of 240 ppm (mean value). A digest of the protocol:
as §2

The species named for assay [20] is Homo sapiens. Put plainly: Experimentally determined perceived intensity of compound at a concentration of 240 ppm (mean value). A digest of the protocol: as §1
The species named for assay [21] is Homo sapiens. Put plainly: Percentage of judgments reporting an aftertaste at a concentration of 240 ppm and character thereof. A digest of the protocol:
as §6

For assay [22], the species on record is Homo sapiens. Put plainly: Sweet / Bitter character at a concentration of 240 ppm (mean value); 0/100.
The species entered for assay [23] is Homo sapiens. The assay can be described thus: Sweet character at a concentration of 246 ppm (mean value).
The species entered for assay [24] is Homo sapiens. The assay can be described thus: Percentage of judgments reporting an aftertaste at a concentration of 246 ppm and character thereof. A digest of the protocol: as §6
The species named for assay [25] is Homo sapiens. Put plainly: Intensity calculated on a molar basis relative to a 0.25 M sucrose solution at a concentration of 246 ppm (mean value). The gist of the method:
as §4

The species named for assay [26] is Homo sapiens. Put plainly: Bitter character at a concentration of 246 ppm (mean value). The gist of the method:
as §3

For assay [27], the species on record is Homo sapiens. Put plainly: Other taste character at a concentration of 246 ppm (mean value). The gist of the method:
as §2

Assay [28] is filed under the species Homo sapiens. Put plainly: Salty character at a concentration of 246 ppm (mean value).
The species named for assay [29] is Homo sapiens. The assay can be described thus: Sweet / Bitter character at a concentration of 246 ppm (mean value); 44/56.
For assay [30], the species on record is Homo sapiens. The assay can be described thus: Experimentally determined perceived intensity of compound at a concentration of 246 ppm (mean value). The gist of the method:
as §1

Assay [31] is filed under the species Homo sapiens. Put plainly: Sour character at a concentration of 246 ppm (mean value).
Assay [32] is filed under the species Homo sapiens. The assay can be described thus: Intensity calculated on a weight basis relative to an 85500 ppm sucrose solution at a concentration of 246 ppm (mean value). The gist of the method:
as §5

On to `O=C([O-])COc1cc(O)c(C(=O)CCc2ccc(Cl)c(O)c2)c(O)c1.[Na+]`, for which the IP in the assay filed under Homo sapiens [1] turned out to be 0.28. In addition, the Taste character in the assay listed under Homo sapiens [2] is listed as 0; in the assay filed under Homo sapiens [3], 70; in the assay listed under Homo sapiens [4] it was 0; in the assay listed under Homo sapiens [5], 19; in the assay filed under Homo sapiens [9], 14; in the assay listed under Homo sapiens [11], 11. The IM in the assay listed under Homo sapiens [6] is 31. The IW in the assay listed under Homo sapiens [7] is 27. Moreover, the results for the Judgments in the assay filed under Homo sapiens [8] and in the assay listed under Homo sapiens [10] were 12 and 0, respectively.

Turning to `COc1ccc(CCCc2c(O)cc(O)cc2O)cc1O`, the Taste character in the assay filed under Homo sapiens [12] is recorded as 7; in the assay filed under Homo sapiens [13], 0; in the assay listed under Homo sapiens [15] it was 5; in the assay listed under Homo sapiens [16], 88; in the assay filed under Homo sapiens [17] it was 7; in the assay listed under Homo sapiens [19] it was 0. Further, the IM in the assay listed under Homo sapiens [14] is on record as 76. Further, the IW in the assay listed under Homo sapiens [18] is given as 89. Moreover, the Judgments in the assay listed under Homo sapiens [8] amounted to 12; in the assay filed under Homo sapiens [21] it was 0. In the assay listed under Homo sapiens [20], this compound displayed an IP of 0.25.

Turning to `COc1ccc(CCCc2c(O)cc(OCC(=O)[O-])cc2O)cc1O.[Na+]`, the Taste character in the assay listed under Homo sapiens [12] is given as 0; in the assay listed under Homo sapiens [13], 0; in the assay listed under Homo sapiens [15], 0; in the assay filed under Homo sapiens [22], 0; in the assay listed under Homo sapiens [16], 100; in the assay filed under Homo sapiens [19], 0. For the same compound, the IM in the assay filed under Homo sapiens [14] is on record as 4. Also, the IW in the assay listed under Homo sapiens [18] is 4. The figures for the Judgments in the assay listed under Homo sapiens [8] and in the assay listed under Homo sapiens [21] were 12 and 0, respectively. The compound further registered an IP in the assay listed under Homo sapiens [20] of 0.01.

Regarding `O=C([O-])COc1cc(O)c(C(=O)CCc2cccc(O)c2)c(O)c1.[Na+]`, the Taste character came to 38 in the assay filed under Homo sapiens [23]; 49 in the assay listed under Homo sapiens [26]; 13 in the assay listed under Homo sapiens [27]; 0 in the assay filed under Homo sapiens [28]; 44 in the assay listed under Homo sapiens [29]; 0 in the assay filed under Homo sapiens [31]. In addition, the figures for the Judgments in the assay listed under Homo sapiens [24] and in the assay listed under Homo sapiens [8] were 62 and 12, respectively. For the same compound, the IM in the assay filed under Homo sapiens [25] is on record as 79. For the same compound, the IP in the assay listed under Homo sapiens [30] came to 0.22. Also, the IW in the assay filed under Homo sapiens [32] was 76.
